WT yeast gro inh = growth inhibition of WT strain, primary screen, mitochondrial fusion inhibitor project, WT and mutant strains, chemical genetic. mitochondrial fusion phenotypic screen. inhibition, % at 10 µM. hit rate 2.1% among 190,000; in the data active = inhibition above about 58%; tested in S. cerevisiae
KCC2 mod = KCC2 cotransporter modulators, thallium flux, primary screen, cell-based, HEK293 KCC2, FluoZin-2 fluorescence, MLSMR. KCC2 cells, thallium flux FluoZin-2 fluorescence. B-score of Tl+ flux slope (higher = more flux/activation; lower = inhibition) at 10 µM. hit rate 2.2% among 190,000. AID 1456, 2008;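 active = thallium flux slope and its plate-corrected score both differing from the plate sample mean at a set confidence after two filtering rounds, in either direction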;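 also: slope of fluorescence scaled to starting intensity during 10 to 20 s after thallium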
b-catenin transl = modulators of beta-catenin nuclear translocation, primary screen, imaging, HeLa cells, immunofluorescence, high-content; nuclear translocation activity, % at 5 µM; hit rate 0.3% among 190,000; AID 1665, 2009;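 active = nuclear translocation activity above 50% at 5 µM, with a well cell count of 50 or more; inconclusive = wells under 50 cells across six images, flagged as toxic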;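 also: per-cell ratio of nuclear to cytoplasmic median beta-catenin stain intensity; plate controls were DMSO negative control for no effect and GSK-3 inhibitor IX positive control for full effect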
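Signal – beta-catenin immunofluorescence imaging with DAPI · Test system – human HeLa cell line · Dosing – 5 µM primary single dose, 0.1% DMSO, 0.02–20 µM confirmation series · Measure – % activation, nuclear-to-cytoplasmic median beta-catenin signal ratio per cell · Incubation – 24 h compound exposure at 37°C, 5% CO2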
MT stabilizer = microtubule stabilizers in HeLa cells, primary screen, imaging, high-content imaging; HeLa tubulin immunostaining HCS, 24 h; share of cells brighter than vehicle mean+2SD; hit rate 0.83% among 200,000; % tubulin-high responders, % at 10 µM; AID 2205, 2009;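 active = plate Z-score above 3 for both tubulin-high and condensed-nucleus cell shares, with cell loss under 80%, at 10 µM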;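 also: anti alpha tubulin signal scored within the nucleus-defined area of each cell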
Pf gametocyte = late stage P. falciparum gametocyte viability inhibitors, primary screen, ATP luminescence, HTS; inhibition, % at 10.9 µM; hit rate 0.065% among 150,000; P. falciparum stage V gametocytes, 24 h;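 active = inhibition above the mean plus 3 SD of compounds within the control limits, set per campaign, cut at about 38% in these data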;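 also: 0% = DMSO wells and 100% = medium only without gametocytes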
KCC2 sec1 = KCC2 modulators in sodium-free buffer, confirmation, cell-based, HEK293 KCC2, thallium flux, secondary assay; shares compounds with KCC2 mod; FluoZin2 fluorescence; active compounds read high; normalised thallium flux (F/F0 slope) at 10 µM; hit rate 15% among 3,700;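 active = thallium flux slope above the same plate's solvent-only control mean plus 3 SD; inconclusive = the two replicate wells disagree; inactive = no significant difference from solvent-only control wells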
KCC2 bumet counter = thallium flux persisting under bumetanide in KCC2 cells, confirmation, counter-screen for KCC2 modulator project, cell-based, HEK293 KCC2, FluoZin2, secondary assay 3; shares compounds with KCC2 mod; HEK293-KCC2 + bumetanide/ouabain; active compounds read high; normalized thallium flux at 10 µM; hit rate 49% among 3,700;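 active = thallium entry rate above the same plate's blocked-transporter control wells by more than 3 SD; inconclusive = the two repeat wells disagree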;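 also: raw slope of fluorescence over initial fluorescence between 10 and 20 s after thallium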
KCC2 secondary2 = KCC2 modulators without ouabain present, confirmation, cell-based, HEK293 KCC2, thallium flux, FluoZin2, secondary assay 2; hit rate 23% among 3,700; normalized thallium flux at 10 µM; thallium flux FluoZin2 fluorescence; actives lie on both sides; F/F0 rise rate, 10–20 s post-thallium; AID 1715, 2009; shares compounds with KCC2 mod;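 active = thallium flux slope more than 3 SD above or below the plate's solvent-only control mean, mostly below; inconclusive = the two repeat wells disagreed; inactive = no significant shift from solvent-only controls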;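 also: raw slope with 0.1% DMSO as baseline and bumetanide as block control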
HEK counter1 = thallium flux modulation in parental HEK cells, confirmation, counter-screen for KCC2 modulator project, cell-based, counterscreen 1 | AID 1716, 2009 | shares compounds with KCC2 mod | hit rate 46% among 3,700 | thallium flux rate (normalised fluorescence) at 10 µM | HEK293 parental cells, thallium flux FluoZin2, ouabain; baseline-ratio fluorescence slope, 10–20 s after thallium;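 active = thallium flux rate significantly above the same plate's solvent-only control wells, beyond their mean plus 3 SD; inconclusive = the two replicate wells gave conflicting results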
KCC2 retest ouab = KCC2 inhibitors and activators, ouabain retest, confirmation, HEK-KCC2 cells | shares compounds with KCC2 mod | HEK293-KCC2, thallium flux FluoZin2 fluorescence; bidirectional: low = inhibitor, high = activator | raw Tl+ flux slope (below DMSO = inhibition, above = activation) at 10 µM | hit rate 48% among 3,700 | AID 1717, 2009;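 active = thallium flux slope beyond 3 SD from same-plate DMSO control mean in most replicates, usually higher, sometimes lower; inconclusive = repeat tests gave conflicting results; inactive = no significant difference from controls in most replicates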;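 also: slope of initial-normalized fluorescence between seconds 10 and 20 after thallium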
HEK counter2 = native HEK Tl+ uptake effects, second counter-screen – HEK cells, counterscreen 2, counter-screen for KCC2 modulator project, confirmation. hit rate 33% among 3,700. HEK293 parental, thallium flux FluoZin-2 fluorescence slope. shares compounds with KCC2 mod. thallium flux slope at 10 µM;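 active = thallium flux slope above the same plate's solvent-control mean plus 3 SD in both duplicate wells; inconclusive = duplicate wells that disagreed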;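 also: run without ouabain in cells lacking the KCC2 cotransporter; slope of fluorescence scaled to its starting value between 10 and 20 s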
Numbers without * were called inactive; ? = inconclusive; / = no result given. Compounds with a hit are over-represented: about 4% of the library has one in this group of screens.

SMILES	WT yeast gro inh	KCC2 mod	b-catenin transl	MT stabilizer	Pf gametocyte	KCC2 sec1	KCC2 bumet counter	KCC2 secondary2	HEK counter1	KCC2 retest ouab	HEK counter2
O=C(Nc1nccs1)c1nc(-c2ccccc2)n(-c2ccccc2)n1	/	5.3*	-1	2	/	0.012	0.023*	0.032	0.011*	0.023	0.011
C=CCc1ccc(OCCCCNC2CCCC2)c(OC)c1	5	0.12	-2	7	-28	/	/	/	/	/	/
Cc1nn(-c2ccccc2)c2sc(-c3n[nH]c(=S)o3)cc12	-4	6.3*	0	2	-13	0.014*	0.028*	0.032	0.014*	?	0.013*
CC(C)n1nnnc1-c1cc(Cl)cc(Cl)c1	-3	3.4*	0	2	/	0.017	0.0053	0.03	0.0074	0.017	0.01
COCCn1c(C)cc(C(=O)CSc2ccc(NC(C)=O)cc2)c1C	-12	1.2	-4	1	/	/	/	/	/	/	/
CCc1ccc(OCc2n[nH]c(=S)n2Cc2ccccc2)cc1	65*	15*	-1	1	-5	0.0095	0.036*	0.03	0.015*	?	0.011*
N#C/C(=C(/O)COc1ccc(Cl)cc1)c1nc2ccccc2s1	26	-3.7*	-3	5	1	0.007	?	0.023*	0.0077	?	0.011
COC(=O)c1ccc2c(=O)n(-c3ccccc3F)c(=S)[nH]c2c1	-3	5.6*	-1	4	-5	0.016	0.018*	0.032	0.012*	0.022*	0.013*
CCC(=O)NC(c1ccc(N(C)C)cc1)c1c(O)ccc2ccccc12 (stereo not given)	1	0.39	0	3	-18	/	/	/	/	/	/
Clc1ccc(-c2csc(N/N=C/c3cccnc3)n2)c(Cl)c1	9	0.47	1	3	2	/	/	/	/	/	/
CNC(=S)N/N=C(\C)c1ccc(C(C)(C)C)cc1	75*	5.7*	-2	3	/	0.0093	0.018*	0.032	0.022*	?	0.013*
COc1ccccc1/C=C/C=N/n1c(-c2ccc(C)cc2)n[nH]c1=S	41	3.3	4	3	0	/	/	/	/	/	/
Cc1cccc(OCc2nnc(SCC(=O)c3cccs3)n2C)c1C	38	-4.5*	-4	2	/	0.0068	0.0042	0.024*	0.0075	0.016*	0.0096
COc1ccc(NC2=NC(=S)N(c3cccc(C)c3)C23CCCCC3)cc1	9	7.3*	-2	3	/	0.011	0.016*	0.034	0.011*	?	0.011
CCSc1nc(-c2cccnc2)ccc1C#N	-2	-0.018	/	2	19	/	/	/	/	/	/
Cc1ccc(-c2csc(N(C)C(=O)c3c(C)nn(-c4ccccc4)c3Cl)n2)cc1	9	0.098	-1	1	/	/	/	/	/	/	/
Cc1ccc(-c2nc(P(=O)(c3ccccc3)c3ccccc3)c(N3CCOCC3)o2)cc1	6	-1.7	2	5	-10	/	/	/	/	/	/
CC1=NNC(=O)/C1=C\c1cn(-c2ccccc2)nc1-c1cccs1	85	0.75	?	53	6	/	/	/	/	/	/
Cc1cc(NC(=O)CSc2nc3ccccc3c(=O)n2Cc2ccc(F)cc2)no1	46	3.5*	-4	1	15	0.011	0.019*	0.035	?	?	?
Cc1ccc(C(=O)OCC(=O)c2c[nH]c3ccccc23)cc1	4	0.84	-2	4	2	/	/	/	/	/	/
CCOc1ccc(NC(=O)c2ccc(NC(=O)CSc3nc4ccccc4c(=O)[nH]3)cc2)cc1	-13	0.11	-1	4	15	/	/	/	/	/	/
CC(=O)c1sc(-c2ccc(F)cc2)cc1NS(=O)(=O)c1ccccc1	/	9*	-2	/	-12	0.0089	0.016*	0.033	0.015*	?	?
Cc1ccc(S(=O)(=O)Cn2nnnc2C(C(C)C)N2CCSCC2)cc1 (stereo not given)	4	/	-7	3	11	/	/	/	/	/	/
CC1(C)CC2(CCO1)C(Nc1ccccc1)=NC(=S)N2c1ccccc1 (stereo not given)	/	14*	0	/	18	0.014*	0.034*	0.035	0.021*	0.029	0.014*
Cc1ccccc1-n1c(-c2ccc3ccccc3n2)n[nH]c1=S	/	11*	-2	/	-2	0.011	0.023*	0.035	?	?	0.013
SMILES	WT yeast gro inh	KCC2 mod	b-catenin transl	MT stabilizer	Pf gametocyte	KCC2 sec1	KCC2 bumet counter	KCC2 secondary2	HEK counter1	KCC2 retest ouab	HEK counter2
Brc1ccc(CSc2nnc(-c3cnccn3)n2Cc2ccco2)cc1	3	-4.3*	-1	7	/	0.015	0.0033	0.027	0.005*	0.013*	0.0093
Cc1nccc(-c2cccc(NC(=O)Nc3ccc(Cl)cc3)c2)n1	/	-0.2	0	/	24	/	/	/	/	/	/
Cc1ccc(C)c(/C=C/C(=O)c2ccccc(=O)c2O)c1	9	40*	-2	1	-24	0.0061	0.067*	0.061*	0.062*	0.062*	0.051*
FC(F)(F)c1ccc2c(c1)[nH]c(=S)n2C1CC1	18	62*	1	5	-14	0.03*	0.17*	0.045*	0.069*	0.11*	0.027*
CCc1cc2c(SCC#N)ncnc2s1	17	6.1*	0	5	/	0.0066	0.017*	0.036	0.017*	0.027*	0.017*
Cc1cc(C(=O)OCC(=O)Nc2cccc(S(=O)(=O)N(C)C)c2)c2ccccc2n1	-5	-2.9*	-2	3	/	0.0089	0.006	0.03	0.0057*	0.019	0.0093
CN(C(=O)CSc1nnc(-c2ccc(Cl)cc2)n1CC1CCCO1)C1CCS(=O)(=O)C1 (stereo not given)	-18	1.4	1	2	17	/	/	/	/	/	/

Screens from PubChem BioAssay.
